A word on the IC50: it is the concentration that inhibits the measured activity by half.

Calls of active or inactive are those of the source. The rule behind the calls is not given here. Bounds are passed on as bounds.

Experiment [1] addresses Glycogen synthase kinase-3 (Sus scrofa, UniProt B2LUN4+I6LNT8). As to the kind of experiment: Inhibition of pig brain GSK3alpha/beta after 30 mins by scintillation counting.
Experiment [2] deals with Cyclin-dependent kinase 5/CDK5 activator 1 (Homo sapiens, UniProt Q00535). As to the kind of experiment: Inhibition of GST-fused recombinant CDK5/p25 expressed in Escherichia coli after 30 mins by scintillation counting.
A short description of experiment [3]: Inhibition of Marthasterias glacialis CDK1/cyclin B after 30 mins by scintillation counting.
Experiment [4] deals with Cyclin-dependent kinase 1 (Saccharomyces cerevisiae S288c, UniProt P00546). The experiment in a line: Inhibition of hemagglutininin-tagged Saccharomyces cerevisiae MNY629 Cdc28/Clb2. In a few lines: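 Cdc28/Clb2-HA was immunoprecipitated from strain MNY629 extracts with anti-HA and protein A/G agarose. Kinase reactions ran 30 min at 30 °C with histone H1, 15 µmol/l [γ-33P]ATP (stock) and varying drug concentrations in buffer C (25 mM MOPS pH 7.2, 15 mM MgCl2, 5 mM EGTA, 1 mM DTT, phosphatase inhibitors). Products were spotted on P81 paper, washed in 1% phosphoric acid and counted by scintillation. IC50 was taken from the dose–response curve.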

Experiment [5] deals with Cyclin-dependent protein kinase PHO85 (Saccharomyces cerevisiae S288c) (UniProt P17157). The experiment in a line: Binding affinity to Saccharomyces cerevisiae Pho85. The gist of the method:
(§1)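 Budding yeast grown to OD600 ~2 were lysed under 2.5 kbar pressure in breaking buffer (25 mM Tris pH 7.4, 100 mM NaCl, 0.2% Triton X100, phosphatase and protease inhibitors) and clarified. The lysate was incubated with Sepharose matrices carrying linker-attached drug (3 µmol/ml resin), methyl control or ethanolamine-blocked beads. Bound proteins were eluted in Laemmli buffer and analysed by SDS–PAGE with silver staining or western blot.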

The nature of experiment [6]: Inhibition of histidine6-tagged Plasmodium falciparum recombinant GSK3 expressed in Escherichia coli by scintillation counting.
Experiment [7] has as its target Cyclin-dependent kinase 1 (Saccharomyces cerevisiae S288c) (UniProt P00546). As to the kind of experiment: Binding affinity to Saccharomyces cerevisiae Cdc28. The gist of the method:
as §1

Another experiment relates to Saccharomyces cerevisiae. The experiment in a line: Growth inhibition of drug-sensitized Saccharomyces cerevisiae YRP1 assessed as growth deffect. The class given is functional, organism-based. The gist of the method:
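Growth defect of the drug-sensitized YRP1 strain (snq2Δ pdr5Δ erg6Δ) was scored on agar plates by halo assay.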

The target in experiment [8] is Cyclin-dependent protein kinase PHO85 (Saccharomyces cerevisiae S288c) (UniProt P17157). The experiment in a line: Inhibition of Saccharomyces cerevisiae YRP1 Pho85 assessed as induction of nuclear localization of GFP-tagged transcription factor Pho4 at 250 uM after 3 hrs by fluorescence microscopy. In a few lines: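 The drug-sensitized strain YRP1 (snq2Δ pdr5Δ erg6Δ) carried a Pho4-GFP plasmid. Cells were grown overnight without uracil, diluted to OD600 0.5 and treated with 250 µM drug, with methanol as vehicle. After 3 h, GFP localization was examined by fluorescence microscopy (excitation 455–495 nm).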
Sequence of Cyclin-dependent protein kinase PHO85 (Saccharomyces cerevisiae S288c) (P17157 whole entry): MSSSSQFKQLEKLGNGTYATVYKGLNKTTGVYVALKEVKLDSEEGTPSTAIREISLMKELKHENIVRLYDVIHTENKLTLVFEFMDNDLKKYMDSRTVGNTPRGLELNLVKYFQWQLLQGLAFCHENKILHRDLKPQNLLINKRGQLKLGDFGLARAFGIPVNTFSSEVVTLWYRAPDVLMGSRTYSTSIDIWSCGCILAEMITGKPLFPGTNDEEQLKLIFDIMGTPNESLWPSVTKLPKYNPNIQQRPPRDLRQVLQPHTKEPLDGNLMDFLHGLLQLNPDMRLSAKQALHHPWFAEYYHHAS

Sequence of Cyclin-dependent kinase 5/CDK5 activator 1 (Q00535 whole entry, the tested form may be a part): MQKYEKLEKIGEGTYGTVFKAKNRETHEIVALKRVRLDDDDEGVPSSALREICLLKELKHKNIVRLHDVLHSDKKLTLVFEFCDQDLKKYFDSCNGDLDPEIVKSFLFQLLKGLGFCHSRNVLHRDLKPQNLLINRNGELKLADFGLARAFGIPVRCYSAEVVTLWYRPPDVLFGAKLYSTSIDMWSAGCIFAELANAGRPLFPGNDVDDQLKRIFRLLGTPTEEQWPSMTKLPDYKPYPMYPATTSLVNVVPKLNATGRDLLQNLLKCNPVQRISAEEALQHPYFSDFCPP
Sequence of Cyclin-dependent kinase 5/CDK5 activator 1 (Q15078 whole entry, further chain, the tested form may be a part): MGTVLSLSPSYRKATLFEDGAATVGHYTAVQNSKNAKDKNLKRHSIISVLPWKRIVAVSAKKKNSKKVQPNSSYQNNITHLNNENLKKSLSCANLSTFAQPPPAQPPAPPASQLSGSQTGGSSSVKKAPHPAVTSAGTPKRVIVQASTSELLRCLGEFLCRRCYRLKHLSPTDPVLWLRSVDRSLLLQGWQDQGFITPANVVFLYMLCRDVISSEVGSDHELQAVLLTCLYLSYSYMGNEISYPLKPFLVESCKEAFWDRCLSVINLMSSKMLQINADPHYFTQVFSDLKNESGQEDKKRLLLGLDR
Sequence of Cyclin-dependent kinase 1 (P00546 whole entry): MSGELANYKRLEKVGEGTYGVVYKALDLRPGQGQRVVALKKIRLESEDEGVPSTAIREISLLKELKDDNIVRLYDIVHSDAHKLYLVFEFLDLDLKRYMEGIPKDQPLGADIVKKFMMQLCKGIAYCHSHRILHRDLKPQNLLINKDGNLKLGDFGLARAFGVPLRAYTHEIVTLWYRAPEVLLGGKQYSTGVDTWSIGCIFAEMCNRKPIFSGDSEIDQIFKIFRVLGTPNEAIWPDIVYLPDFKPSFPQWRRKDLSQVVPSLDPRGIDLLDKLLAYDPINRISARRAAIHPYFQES
Sequence of Cyclin-dependent kinase 1 (Saccharomyces cerevisiae S288c) (P00546 2-298 limits assumed): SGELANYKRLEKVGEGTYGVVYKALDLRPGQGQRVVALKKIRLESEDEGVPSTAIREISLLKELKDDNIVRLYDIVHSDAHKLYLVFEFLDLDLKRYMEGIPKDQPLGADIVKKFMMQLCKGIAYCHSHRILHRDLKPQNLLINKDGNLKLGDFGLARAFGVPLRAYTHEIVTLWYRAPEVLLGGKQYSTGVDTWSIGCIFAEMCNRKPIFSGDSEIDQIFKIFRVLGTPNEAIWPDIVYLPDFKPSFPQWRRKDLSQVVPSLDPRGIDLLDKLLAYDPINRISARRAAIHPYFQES

With `CCCCc1c(-c2ccc(OCCOCCOCCN)cc2)n(C)c2nccnc12`, the IC50 in experiment [1] was 45 µM; in experiment [2] it was 50 µM; in [3], 100 µM.
Taken in the same sequence, the figures for `CCCCc1c(-c2ccc(OCCOCCOCCN)cc2)[nH]c2nccnc12` were 0.34 µM, 0.66 µM and 0.23 µM.
For `CCCCc1c(-c2ccc(O)cc2)n(C)c2nccnc12` [N-METHYL-ALOISINE A], the IC50 in [1] is greater than 200 µM; in [2], 160 µM; in [4], greater than 33 µM; in experiment [3], 140 µM; in [6] it was greater than 100 µM. Further, the outcome in experiment [5] and in [7] was inactive.
As to `CCCCc1c(-c2ccc(O)c(-c3cn(CCOCCOCCN)nn3)c2)[nH]c2nccnc12`, the results for the concentration for half-maximal inhibition (IC50) in experiment [1], in experiment [2] and in experiment [3] were 5.8 µM, greater than 10 µM and 6.7 µM, respectively.
As for `CCCCc1c(-c2ccc(O)cc2)[nH]c2nccnc12` [ALOISINE A], the “growth inhibition (GI)” value in the experiment with Saccharomyces cerevisiae is “inactive”. Moreover, the IC50 in experiment [1] stood at 0.65 µM; in experiment [4], 2.5 µM; in [6], 5.5 µM. For the same compound, the outcome in experiment [8] was Active.
Turning to `CCCCc1c(-c2ccc(O)c(-c3cn(CCOCCOCCN)nn3)c2)n(C)c2nccnc12`, the IC50 in experiment [1], in [2] and in experiment [3] was greater than 10 µM throughout.

(Values after ChEMBL document CHEMBL1152428 (Bioorg Med Chem, 2009).)
